Assay results taken from ChEMBL document CHEMBL2380219, “Physalin A induces apoptotic cell death and protective autophagy in HT1080 human fibrosarcoma cells” (J Nat Prod, 2013).
Active and inactive are the calls of the source. The calls are words filed in the database; no cut-off is given here.

Key:
HT-1080 [1] = experiment: Induction of apoptosis in human HT1080 cells assessed as downregulation of ICAD at 10 uM pretreated with rapamycin for 1 hr prior to compound addition measured after 24 hrs by Western blotting analysis; assay type: functional, cell-based
How it was run: (§1)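 HT1080 cells pretreated 1 h with 1 mM 3MA or 1 nM rapamycin, then co-incubated with 10 μM for 24 h. Adherent and floating cells lysed in Hepes pH 7.4/Triton buffer. 12% SDS-PAGE, nitrocellulose, antibodies against Fas, FADD, caspase-8, caspase-3, PARP and ICAD, ECL detection. Densities normalized to β-actin; n = 3.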

HT-1080 [2] = experiment: Induction of autophagy in human HT1080 cells assessed as autophagic vacuole formation at 10 uM pretreated with rapamycin for 1 hr prior to compound addition measured after 24 hrs by MDC staining-based FACS flow cytometric analysis; assay type: functional, cell-based
How it was run: (§2)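 HT1080 cells seeded at 3 × 10^5 per flask and grown 24 h. Pretreated 1 h with 1 mM 3MA or 1 nM rapamycin, then 10 μM for 24 h. Collected cells stained with 0.05 mM MDC at 37 °C for 1 h. MDC-positive ratio measured by flow cytometry, n = 3, mean ± SD.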

PBMC = experiment: Cytotoxicity against human PBMC at 10 to 80 uM after 24 to 48 hrs by MTT assay; assay type: cell-based
How it was run: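 PBMC from fresh blood of three healthy male donors. Blood diluted 1:3 in PBS, layered on Ficoll-Hypaque (1.077 g/mL), spun 900g 30 min. Band washed 400g 10 min, cells resuspended in complete RPMI-1640 in 96-well plates. Treated with 0, 10, 20, 40 or 80 μM for 24 and 48 h, then MTT. Means ± SD of three independent experiments.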

HT-1080 [3] = experiment: Induction of apoptosis in human HT1080 cells assessed as appearance of cleaved procaspase-9 at 10 uM after 6 to 24 hrs by Western blotting analysis; assay type: functional, cell-based
How it was run: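 HT1080 cells treated with 10 μM for 6, 12, 18 and 24 h. Adherent and floating cells lysed 60 min at 4 °C in Hepes pH 7.4/1% Triton X-100 buffer with phosphatase and protease inhibitors. Equal protein run on 12% SDS-PAGE, transferred to nitrocellulose, probed with specific antibodies, HRP/ECL detection. Band density normalized to β-actin; n = 3.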

HT-1080 [4] = experiment: Induction of apoptosis in human HT1080 cells assessed as appearance of granular apoptotic bodies at 10 uM after 24 hrs by acridine orange staining-based fluorescence microscopic analysis; assay type: functional, cell-based
How it was run: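 HT1080 cells, 2 × 10^4/well, cultured 24 h, then exposed to 10 μM for 24 h. Stained with acridine orange 20 μg/mL for 15 min in the dark and examined by fluorescence microscopy at 200×.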

HT-1080 [5] = experiment: Induction of apoptosis in human HT1080 cells assessed as procaspase-8 cleavage at 10 uM by Western blotting analysis; assay type: functional, cell-based; settings: TDE = time-dependent effect
HT-1080 [6] = experiment: Induction of autophagy in human HT1080 cells assessed as upregulation of beclin 1 at 10 uM by Western blotting analysis; assay type: functional, cell-based; settings: TDE = time-dependent effect
How it was run: (§3)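 HT1080 cells exposed to 10 μM for 6, 12, 18 and 24 h, then lysed in Hepes pH 7.4/Triton buffer at 4 °C for 60 min. Equal protein run on 12% SDS-PAGE, blotted to nitrocellulose, probed for beclin 1 and LC3, ECL detection. Densities taken relative to β-actin, n = 3.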

HT-1080 [7] = experiment: Induction of apoptosis in human HT1080 cells expressing beclin 1 siRNA assessed as increase in FAS protein expression at 10 uM after 24 hrs by Western blotting analysis relative to control; assay type: functional, cell-based
How it was run: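 Beclin 1 or nonspecific siRNA transfected into HT1080 cells (5 × 10^5 seeded a day earlier; transfection mixture for 7 h at 37 °C, then normal medium, 24 h before harvest). Cells then got 10 μM for 24 h. Adherent plus floating cells lysed in Hepes pH 7.4/Triton buffer at 4 °C for 60 min. Equal protein on 12% SDS-PAGE, nitrocellulose, ECL. Bands normalized to β-actin, n = 3.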

HT-1080 [8] = experiment: Induction of autophagy in human HT1080 cells assessed as autophagic vacuole formation at 10 uM pretreated with 3MA for 1 hr prior to compound addition measured after 24 hrs by MDC staining-based FACS flow cytometric analysis; assay type: functional, cell-based; how it was run: as §2
HT-1080 [9] = experiment: Induction of apoptosis in human HT1080 cells assessed as increase in procaspase-3 cleavage at 10 uM pretreated with 3MA for 1 hr prior to compound addition measured after 24 hrs by Western blotting analysis; assay type: functional, cell-based; how it was run: as §1
HT-1080 [10] = experiment: Cytotoxicity against human HT1080 cells assessed as growth inhibition at 10 uM pretreated with z-IETD-FMK for 1 hr prior to compound addition measured after 24 hrs by MTT assay; assay type: functional, cell-based
How it was run: (§4)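 HT1080 seeded 0.8 × 10^4 cells/well. MTT 2 h at 37 °C, formazan in DMSO, A492 read. Inhibition % calculated against untreated and blank wells.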

HT-1080 [11] = experiment: Cytotoxicity against human HT1080 cells assessed as growth inhibition after 24 hrs by MTT assay; assay type: functional, cell-based; settings: HT-1080, 24 h
HepG2 = experiment: Cytotoxicity against human HepG2 cells assessed as growth inhibition after 24 hrs by MTT assay; assay type: functional, cell-based
How it was run: (§5)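 Seeded 0.8 × 10^4 cells/well, cultured 24 h, then exposed to 0, 10, 20, 40 or 80 μM for 24 h (DMSO <0.05%) in RPMI 1640 or MEM with 10% FBS. Adherent lines rinsed with PBS, given MTT 2 h at 37 °C. Suspension lines (U937, HL60) given MTT 2 h, then centrifuged. Formazan dissolved in DMSO, A492 read. Inhibition % = (control − sample)/(control − blank) × 100.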

HT-1080 [12] = experiment: Induction of autophagy in human HT1080 cells assessed as conversion from LC31to LC32 at 10 uM by Western blotting analysis; assay type: functional, cell-based; settings: TDE = time-dependent effect; how it was run: as §3
HCT-116 = experiment: Cytotoxicity against human HCT116 cells assessed as growth inhibition after 24 hrs by MTT assay; assay type: functional, cell-based; how it was run: as §5
A549 = experiment: Cytotoxicity against human A549 cells assessed as growth inhibition after 24 hrs by MTT assay; assay type: functional, cell-based; how it was run: as §5
HL-60 = experiment: Cytotoxicity against human HL60 cells assessed as growth inhibition after 24 hrs by MTT assay; assay type: functional, cell-based; how it was run: as §5
HT-1080 [13] = experiment: Cytotoxicity against human HT1080 cells assessed as growth inhibition after 12 to 72 hrs by MTT assay; assay type: functional, cell-based
HT-1080 [14] = experiment: Induction of apoptosis in human HT1080 cells expressing beclin 1 siRNA assessed as ICAD downregulation at 10 uM after 24 hrs by Western blotting relative to control; assay type: functional, cell-based
How it was run: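 5 × 10^5 HT1080 cells transfected with beclin 1 or nonspecific siRNA using TranSmarter for 7 h at 37 °C, then kept 24 h in normal medium. Treated with 10 μM for 24 h and lysed. Proteins assessed by Western blot with β-actin normalization and compared with nonspecific-siRNA groups.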

A-431 = experiment: Cytotoxicity against human A431 cells assessed as growth inhibition after 24 hrs by MTT assay; assay type: functional, cell-based; how it was run: as §5
HT-1080 [15] = experiment: Cytotoxicity against human HT1080 cells assessed as growth inhibition at 10 uM pretreated with rapamycin for 1 hr prior to compound addition measured after 24 hrs by MTT assay.; assay type: functional, cell-based; how it was run: as §4
HT-1080 [16] = experiment: Induction of apoptosis in human HT1080 cells assessed as upregulation of FAS protein expression at 10 uM pretreated with rapamycin for 1 hr prior to compound addition measured after 24 hrs by Western blotting analysis; assay type: functional, cell-based; how it was run: as §1

For `C=C1C(=O)O[C@@H]2C[C@@]1(C)[C@@H]1C(=O)[C@]3(O)O[C@]14[C@@]2(C)OC(=O)[C@@]4(O)CC[C@H]1[C@H]3[C@H](O)C=C2CC=CC(=O)[C@@]21C` [PHYSALIN A], the Activity (HT-1080 [1]) was “inactive”, the Activity (HT-1080 [2]) was “Active” and the Activity (PBMC) was “Non-toxic”. The Activity (HT-1080 [3]) was “inactive”, the Activity (HT-1080 [4]) was “Active” and the Activity (HT-1080 [5]) was “tde”. For the same compound, the Activity (HT-1080 [6]) was “tde”, the Activity (HT-1080 [7]) was “Active” and the Activity (HT-1080 [8]) was “inactive”. For the same compound, the Activity (HT-1080 [9]) was “Active”, the “growth inhibition (GI)” value (HT-1080 [10]) was “Active” and the IC50 (HT-1080 [11]) was 10.7 µM. The “growth inhibition (GI)” value (HepG2) was “Dose-dependent effect”, the Activity (HT-1080 [12]) was “tde” and the “growth inhibition (GI)” value (HCT-116) was “Dose-dependent effect”. For the same compound, the “growth inhibition (GI)” value (A549) was “Dose-dependent effect”, the “growth inhibition (GI)” value (HL-60) was “Dose-dependent effect” and the “growth inhibition (GI)” value (HT-1080 [13]) was “Dose-dependent effect”. For the same compound, the Activity (HT-1080 [14]) was “Active”, the “growth inhibition (GI)” value (A-431) was “Dose-dependent effect” and the “growth inhibition (GI)” value (HT-1080 [15]) was “inactive”. For the same compound, the Activity (HT-1080 [16]) was “inactive”.
